# From ChEMBL document CHEMBL1221168, “Activity-based probes that target diverse cysteine protease families” (Nat Chem Biol, 2005)
# Activity calls are given as the source filed them. The rule behind the calls is not given here.
# Assays:
# Cathepsin B = Cathepsin B (Rattus norvegicus, UniProt P00787); experiment: Binding affinity to cathepsin B in crude rat liver homogenates using [125I]DCG-04 based competition protein labeling by SDS-PAGE method; type: tissue-based
# In short: (§1)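 Rat liver lysate (50 µg protein in 50 mM sodium acetate, 2 mM DTT, 5 mM MgCl2, pH 5.5) was preincubated with compound from 50 mM DMSO stocks for 30 min at room temperature. [125I]DCG-04 (10^6 c.p.m.) was then added for 45 min at room temperature. Bands were resolved by SDS-PAGE, imaged and quantified, and IC50 was taken from the linear portion of the signal versus inhibitor concentration plot.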
# Cathepsin Z = Cathepsin Z (Rattus norvegicus, UniProt Q9R1T3); experiment: Binding affinity to cathepsin Z in crude rat liver homogenates using [125I]DCG-04 based competition protein labeling by SDS-PAGE method; type: tissue-based; in short: as §1
# Pro-cathepsin H = target: T1, Pro-cathepsin H (Rattus norvegicus, UniProt P00786); experiment: Binding affinity to cathepsin H in crude rat liver homogenates using [125I]DCG-04 based competition protein labeling by SDS-PAGE method; type: tissue-based; in short: as §1
# T1 sequence (P00786 whole entry): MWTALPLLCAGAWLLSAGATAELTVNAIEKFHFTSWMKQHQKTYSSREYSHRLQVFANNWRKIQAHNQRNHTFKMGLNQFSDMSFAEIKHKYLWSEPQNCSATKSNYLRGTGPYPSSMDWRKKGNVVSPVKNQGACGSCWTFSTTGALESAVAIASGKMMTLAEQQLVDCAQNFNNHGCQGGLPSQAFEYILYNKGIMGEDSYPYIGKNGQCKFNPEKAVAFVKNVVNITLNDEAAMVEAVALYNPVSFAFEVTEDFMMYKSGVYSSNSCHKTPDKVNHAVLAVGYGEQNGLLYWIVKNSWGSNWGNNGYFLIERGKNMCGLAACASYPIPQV
# Cathepsin J = target: T2, Cathepsin J (Rattus norvegicus, UniProt Q63088); experiment: Binding affinity to cathepsin J in crude rat liver homogenates using [125I]DCG-04 based competition protein labeling by SDS-PAGE method; type: tissue-based; in short: as §1
# T2 sequence (Q63088 whole entry): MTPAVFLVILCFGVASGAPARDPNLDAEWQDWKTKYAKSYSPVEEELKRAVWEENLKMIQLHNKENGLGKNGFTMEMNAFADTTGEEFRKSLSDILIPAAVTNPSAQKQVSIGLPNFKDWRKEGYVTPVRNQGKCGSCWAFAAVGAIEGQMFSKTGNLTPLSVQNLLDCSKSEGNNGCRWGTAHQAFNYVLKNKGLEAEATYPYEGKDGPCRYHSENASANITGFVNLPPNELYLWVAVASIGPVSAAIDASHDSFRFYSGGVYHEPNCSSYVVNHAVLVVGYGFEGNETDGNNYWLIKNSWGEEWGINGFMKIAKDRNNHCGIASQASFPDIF
# Dipeptidyl peptidase 1 = target: T3, Dipeptidyl peptidase 1 (Rattus norvegicus, UniProt P80067); experiment: Binding affinity to cathepsin C in crude rat liver homogenates using [125I]DCG-04 based competition protein labeling by SDS-PAGE method; type: tissue-based; in short: as §1
# T3 sequence (P80067 whole entry): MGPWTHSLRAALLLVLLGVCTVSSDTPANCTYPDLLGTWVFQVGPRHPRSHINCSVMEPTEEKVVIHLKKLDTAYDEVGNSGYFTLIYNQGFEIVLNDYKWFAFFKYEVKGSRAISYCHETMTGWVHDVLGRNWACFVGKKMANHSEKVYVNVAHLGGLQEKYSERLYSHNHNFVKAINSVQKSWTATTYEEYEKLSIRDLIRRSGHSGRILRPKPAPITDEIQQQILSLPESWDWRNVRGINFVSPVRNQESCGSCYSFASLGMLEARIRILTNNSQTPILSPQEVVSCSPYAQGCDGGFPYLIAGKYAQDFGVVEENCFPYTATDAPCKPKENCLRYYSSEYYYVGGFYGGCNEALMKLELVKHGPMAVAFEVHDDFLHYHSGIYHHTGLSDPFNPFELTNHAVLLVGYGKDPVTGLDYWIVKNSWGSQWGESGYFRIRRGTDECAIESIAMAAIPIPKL
# [1] = target: Cathepsin Z (Rattus norvegicus) (UniProt Q9R1T3); experiment: Binding affinity to cathepsin Z in crude rat liver homogenates using [125I]DCG-04 based competition protein labeling up to 50 uM by SDS-PAGE method; type: tissue-based; in short: as §1
# [2] = target: T4, Pro-cathepsin H (Rattus norvegicus) (UniProt P00786); experiment: Binding affinity to cathepsin H in crude rat liver homogenates using [125I]DCG-04 based competition protein labeling up to 50 uM by SDS-PAGE method; type: tissue-based; in short: as §1
# T4 sequence (whole entry): T1 sequence (P00786 whole entry)
# [3] = target: T5, Cathepsin J (Rattus norvegicus) (UniProt Q63088); experiment: Binding affinity to cathepsin J in crude rat liver homogenates using [125I]DCG-04 based competition protein labeling up to 50 uM by SDS-PAGE method; type: tissue-based; in short: as §1
# T5 sequence (whole entry): T2 sequence (Q63088 whole entry)
# [4] = target: T6, Dipeptidyl peptidase 1 (Rattus norvegicus) (UniProt P80067); experiment: Binding affinity to cathepsin C in crude rat liver homogenates using [125I]DCG-04 based competition protein labeling up to 50 uM by SDS-PAGE method; type: tissue-based; in short: as §1
# T6 sequence (whole entry): T3 sequence (P80067 whole entry)
# [5] = target: T7, Procathepsin L (Rattus norvegicus) (UniProt P07154); experiment: Binding affinity to cathepsin L in crude rat liver homogenates assessed as protein labeling; type: tissue-based; conditions: tested as the 125I-labelled form
# T7 sequence (whole entry): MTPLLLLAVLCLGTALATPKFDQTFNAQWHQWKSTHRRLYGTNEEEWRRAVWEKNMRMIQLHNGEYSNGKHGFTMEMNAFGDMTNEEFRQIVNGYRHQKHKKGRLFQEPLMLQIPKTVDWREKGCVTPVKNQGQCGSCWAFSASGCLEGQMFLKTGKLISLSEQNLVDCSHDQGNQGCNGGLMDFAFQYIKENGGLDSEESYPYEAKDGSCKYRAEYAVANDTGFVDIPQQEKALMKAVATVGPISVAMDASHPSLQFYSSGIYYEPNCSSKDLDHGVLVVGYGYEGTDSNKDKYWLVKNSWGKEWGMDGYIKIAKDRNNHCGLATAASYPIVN
# [6] = target: Arg-gingipain-1 proteinase (Porphyromonas gingivalis) (UniProt Q51816); experiment: Binding affinity to Arg-gingipain in total lcrude cell lysates of Porphyromonas gingivalis assessed as protein lebeling; conditions: tested as the 125I-labelled form
# [7] = target: Lys-gingipain (Porphyromonas gingivalis (strain ATCC 33277 / DSM 20709 / JCM 12257)) (UniProt B2RLK2); experiment: Binding affinity to Lys-gingipain in total lcrude cell lysates of Porphyromonas gingivalis assessed as protein lebeling; conditions: tested as the 125I-labelled form
# [8] = target: Cathepsin B (Rattus norvegicus) (UniProt P00787); experiment: Binding affinity to cathepsin B in crude rat liver homogenates using [125I]DCG-04 based competition protein labeling up to 50 uM by SDS-PAGE method; type: tissue-based; in short: as §1
Structure (SMILES),IC50 (Cathepsin B),IC50 (Pro-cathepsin H),IC50 (Cathepsin J),IC50 (Dipeptidyl peptidase 1),inhibition [1],further results
CC(=O)N[C@@H](Cc1ccc(O)cc1)C(=O)N[C@@H](Cc1ccccc1)C(=O)N[C@@H](CCCNC(=N)N)C(=O)COC(=O)c1c(C)cccc1C,0.0073 µM,12 µM,3.6 µM,3.6 µM,–,IC50 (Cathepsin Z): 4.7 µM
Cc1cccc(C)c1C(=O)OCC(=O)[C@H](CCCN=C(N)N)NC(=O)[C@H](Cc1ccccc1)NC(=O)OCc1ccccc1,0.015 µM,–,–,–,–,–
Cc1cccc(C)c1C(=O)OCC(=O)[C@H](CCCNC(=N)N)NC(=O)[C@H](Cc1ccccc1)NC(=O)OCc1ccccc1,–,–,–,–,inactive,inhibition [2]: inactive; inhibition [3]: inactive; inhibition [4]: inactive
COc1ccc(C(=O)ONC(=O)CNC(=O)[C@H](Cc2ccccc2)NC(=O)OCc2ccccc2)cc1,1.2 µM,6.6 µM,8.3 µM,8.3 µM,–,IC50 (Cathepsin Z): 1.5 µM
CC(=O)N[C@@H](CCCCNC(=O)CCCCC1SC[C@H]2NC(=O)N[C@@H]12)C(=O)N[C@@H](Cc1ccc(O)c(I)c1)C(=O)NCCCCCC(=O)NCC(=O)COC(=O)c1c(C)cccc1C (stereo partly specified),–,–,–,–,–,Activity [5]: Active
CC(=O)N[C@@H](Cc1ccc(O)cc1)C(=O)N[C@@H](Cc1ccccc1)C(=O)NCC(=O)COC(=O)c1c(C)cccc1C,0.22 µM,7.9 µM,6.4 µM,6.4 µM,–,IC50 (Cathepsin Z): 39 µM
CC(=O)N[C@@H](CCCCNC(=O)CCCCC1SC[C@H]2NC(=O)N[C@@H]12)C(=O)N[C@@H](Cc1ccc(O)c(I)c1)C(=O)NCCCCCC(=O)N[C@@H](CCCCN)C(=O)COC(=O)c1c(C)cccc1C (stereo partly specified),–,–,–,–,–,Activity [6]: Active; Activity [7]: Active
Cc1cccc(C)c1C(=O)OCC(=O)CNC(=O)[C@H](CC(C)C)NC(=O)OCc1ccccc1,0.92 µM,7.9 µM,49 µM,49 µM,inactive,–
CC(=O)N[C@@H](CCCCNC(=O)CCCCC1SC[C@H]2NC(=O)N[C@@H]12)C(=O)N[C@@H](Cc1ccc(O)c(I)c1)C(=O)NCCCCCC(=O)N[C@@H](CC(C)C)C(=O)COC(=O)c1c(C)cccc1C (stereo partly specified),–,–,–,–,–,Activity [5]: Active
COc1ccc(C(=O)OCC(=O)CNC(=O)[C@H](Cc2ccccc2)NC(=O)OCc2ccccc2)cc1,–,–,–,–,inactive,inhibition [8]: inactive; inhibition [2]: inactive; inhibition [3]: inactive; inhibition [4]: inactive
CC(=O)N[C@@H](CCCCNC(=O)CCCCC1SC[C@H]2NC(=O)N[C@@H]12)C(=O)N[C@@H](Cc1ccc(O)c(I)c1)C(=O)NCCCCCC(=O)N[C@@H](CCCNC(=N)N)C(=O)COC(=O)c1c(C)cccc1C (stereo partly specified),–,–,–,–,–,Activity [6]: Active; Activity [7]: Active
Cc1cccc(C)c1C(=O)OCC(=O)CNC(=O)[C@H](Cc1ccccc1)NC(=O)OCc1ccccc1,0.12 µM,–,–,–,inactive,inhibition [2]: inactive; inhibition [3]: inactive; inhibition [4]: inactive
